Paper PMC3815528 (Molecular nutrition & food research, 2013)

Assays:
[1] = Metabolic profile of [6]-shogaol in dog liver microsomes; type: in vitro ADME, beagle dog; conditions: dog liver microsomes 0.5 mg/mL, [6]-shogaol 50 µM, 30 min
How it was run: (§1)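 Microsomes in 100 mM potassium phosphate buffer with an NADPH-regenerating system were preincubated 5 min at 37°C. Reaction was started with test compound (DMSO, final ≤1% v/v) and run 30 min at 37°C, then stopped with an equal volume of ice-cold acetonitrile containing 2% acetic acid. After centrifugation at 13,000g for 10 min, supernatant went to C18 HPLC with electrochemical array detection, read at the 300 mV channel.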

[2] = Metabolic profile of [6]-shogaol in monkey liver microsomes; type: in vitro ADME, cynomolgus monkey; conditions: monkey liver microsomes 0.5 mg/mL, [6]-shogaol 50 µM, 30 min
How it was run: as §1

[3] = Metabolic profile of [6]-shogaol in mouse liver microsomes; type: in vitro ADME, CD-1 mouse; conditions: mouse liver microsomes 0.5 mg/mL, [6]-shogaol 50 µM, 30 min
How it was run: as §1

[4] = Metabolic profile of [6]-shogaol in rat liver microsomes; type: in vitro ADME, Sprague-Dawley rat; conditions: rat liver microsomes 0.5 mg/mL, [6]-shogaol 50 µM, 30 min
How it was run: as §1

[5] = Metabolic profile of [6]-shogaol in human liver microsomes; type: in vitro ADME; conditions: human liver microsomes 0.5 mg/mL, [6]-shogaol 50 µM, 30 min
[6] = test system: HCT-116 human colon cancer cells; assay: Induction of apoptosis; type: cell-based; conditions: HCT-116, 10 µM compound, 24 hours
How it was run: (§2)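 Cells in McCoy's 5A with 10% FBS, 1% penicillin/streptomycin and 1% glutamine were seeded at 5000 cells/well and allowed to attach overnight at 37°C. They were then exposed to test compound in DMSO, diluted in medium, for 24 h. Lysates were spun at 300 g for 10 min and run in a histone–DNA sandwich ELISA (anti-histone-biotin/anti-DNA-POD, 2 h RT; ABTS 15 min; A430). Triplicate; fold over DMSO control, mean ± SD.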

[7] = test system: HCT-116 human colon cancer cells; assay: MTT growth inhibition, human colon cancer cells; type: cell-based; conditions: read-out: IC50, cell viability (MTT); HCT-116, 24 hours, 0 to 80 µM
[8] = test system: H-1299 human lung cancer cells; assay: MTT growth inhibition, human lung cancer cells; type: cell-based; conditions: read-out: IC50, cell viability (MTT); H-1299, 24 hours, 0 to 80 µM
[9] = test system: H-1299 human lung cancer cells; assay: Induction of apoptosis; type: cell-based; conditions: H-1299, 10 µM compound, 24 hours
How it was run: as §2

[10] = Kinetic study of [6]-shogaol metabolism to M6 in dog liver microsomes; type: in vitro ADME, beagle dog; conditions: dog liver microsomes 0.1 mg/mL, [6]-shogaol 7.8 to 2000 µM, 30 min
[11] = Kinetic study of [6]-shogaol metabolism to M6 in mouse liver microsomes; type: in vitro ADME, CD-1 mouse; conditions: mouse liver microsomes 0.1 mg/mL, [6]-shogaol 7.8 to 2000 µM, 30 min
[12] = Kinetic study of [6]-shogaol metabolism to M6 in human liver microsomes; type: in vitro ADME; conditions: probe [6]-shogaol (substrate)

| SMILES | Relative abundance of metabolite formed from [6]-shogaol [1] | Relative abundance of metabolite formed from [6]-shogaol [2] | Relative abundance of metabolite formed from [6]-shogaol [3] | Relative abundance of metabolite formed from [6]-shogaol [4] | Relative abundance of metabolite formed from [6]-shogaol [5] | IC50 [7] [µM] | IC50 [8] [µM] | Km at 30 min [12] [µM] | Induction of apoptosis compared to DMSO control [6] [fold] | Induction of apoptosis compared to DMSO control [9] [fold] | Vmax of M6 formation [10] | Vmax of M6 formation [11] |
| --- | --- | --- | --- | --- | --- | --- | --- | --- | --- | --- | --- | --- |
| CCCCC/C=C/C(=O)CCc1ccc(O)c(OC)c1 [[6]-shogaol] |  |  |  |  |  | 19.9 | 17.3 |  | 1 | ~2 |  |  |
| CCCCCC=CC(O)CCc1ccc(O)c(OC)c1 (stereo not drawn) [M6, 1-(4'-hydroxy-3'-methoxyphenyl)-4-decen-3-ol] | intermediate relative amount | minor metabolite | dominant peak | dominant peak | intermediate relative amount |  |  | 45.6 |  |  | 7.33 +/− 0.43 nanomoles per minute per milligram liver microsomes | 4.10 +/− 0.19 nanomoles per minute per milligram liver microsomes |
| CCCCCCCC(=O)CCc1ccc(O)c(OC)c1 [M11, 1-(4'-hydroxy-3'-methoxyphenyl)-decan-3-one] | very minor product | minute amounts | minute amounts | very minor product | major product |  |  |  |  |  |  |  |

More lines, main results first:

| Relative abundance of metabolite formed from [6]-shogaol [1] | Relative abundance of metabolite formed from [6]-shogaol [2] | Relative abundance of metabolite formed from [6]-shogaol [3] | Relative abundance of metabolite formed from [6]-shogaol [4] | Relative abundance of metabolite formed from [6]-shogaol [5] | IC50 [7] [µM] | IC50 [8] [µM] | Km at 30 min [12] [µM] | SMILES | Induction of apoptosis compared to DMSO control [6] [fold] | Induction of apoptosis compared to DMSO control [9] [fold] | Vmax of M6 formation [10] | Vmax of M6 formation [11] |
| --- | --- | --- | --- | --- | --- | --- | --- | --- | --- | --- | --- | --- |
| minor | major metabolite | minor | minor | smallest amount |  |  |  | CCCCC/C=C/C(=O)/C=C/c1ccc(O)c(OC)c1 [M14, (1E, 4E)-1-(4'-hydroxy-3'-methoxyphenyl)-deca-1,4-dien-3-one] |  |  |  |  |
| abundant | abundant | very minor | very minor | very minor |  |  |  | CCCCCCCC(=O)/C=C/c1ccc(O)c(OC)c1 [M15, (E)-1-(4'-hydroxy-3'-methoxyphenyl)-dec-1-en-3-one] |  |  |  |  |
